Source: paper PMC7551138 (Alzheimer's & Dementia : Translational Research & Clinical …, 2020)

Tests used:
Assay type in all cases: in vivo, human
[1] = test system: healthy elderly subjects; test: Monitoring of treatment‐emergent adverse events
Outline: (§1)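 Randomised, double-blind, placebo-controlled trial in healthy subjects aged ≥65 (n=48; 12 active:4 placebo per cohort, placebos pooled). Intranasal test compound 5.5, 11 or 22 mg or 0.9% NaCl b.i.d. for 7 days, 6 h between doses. The 11 mg active subjects later got one open-label oral 16 mg dose of the parent drug. Safety was tracked by TEAEs, nasal examination, vital signs, ECG and safety bloods.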

[2] = test system: healthy elderly subjects; test: Vital signs; settings: for Diastolic BP supine / Pulse Rate supine / Systolic BP supine: vs placebo, mean (confidence interval)
Outline: as §1

[3] = Plasma pharmacokinetics, non‐compartmental analysis
[4] = CSF and plasma concentrations, Gln‐1062 11 mg vs 16 mg oral galantamine
[5] = test system: healthy elderly subjects; test: NeuroCart adaptive tracking test; settings: vs placebo, mean (confidence interval)
Outline: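 Joystick task keeping a dot inside a moving circle. Circle speed rises while the dot stays inside and falls when it escapes. The score is % time tracked over 3.5 min, including a 0.5 min run-in. Testing was repeated over time, with extra sessions in the 22 mg cohort. Analysis was mixed-model ANOVA (treatment, time, treatment×time fixed; subject random; baseline covariate), reporting LSM difference versus placebo with CI.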

[6] = test system: healthy elderly subjects; test: NeuroCart eye movements; settings: vs placebo, mean (confidence interval)
Outline: (§2)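 NeuroCart tests were repeated over time during the 7-day b.i.d. intranasal dosing: eye movements, N-back with 3 working-memory-load conditions, pharmaco-EEG, and 100-mm VAS (Bond and Lader mood/alertness/calmness; nausea). In the 22 mg cohort, EEG at 30 min and 3 h post-dose was dropped. Analysis was mixed-model ANOVA (treatment, time, treatment×time fixed; subject random; baseline covariate), giving LSM difference versus placebo with CI.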

[7] = test system: healthy elderly subjects; test: Visual analogue scales; settings: vs placebo, mean (confidence interval)
Outline: as §2

[8] = 5.5 mg b.i.d. intranasal, within 24 hours after first administration, dosing day 1
[9] = 22 mg b.i.d. intranasal, within 24 hours after first administration, dosing day 1
[10] = 5.5 mg b.i.d. intranasal 7 days

Q: For `COc1ccc2c3c1O[C@H]1C[C@@H](OC(=O)c4ccccc4)C=C[C@@]31CCN(C)C2` [Gln‐1062], which “TEAEs within 24 hours: All gastrointestinal disorders” value [1, 8] is on record?
A: The value was 1 (8.3) number of subjects (percentage.

Q: What about the “TEAEs within 24 hours: Any events” value [1, 8] of the same compound?
A: The value was 7 (58.3) number of subjects (percentage.

Q: What about the “TEAEs within 24 hours: Nausea” value [1, 8] of the same compound?
A: Its value is 1 (8.3) number of subjects (percentage.

Q: And the “TEAEs within 24 hours: Vomiting” value [1, 8]?
A: Its value is 1 (8.3) number of subjects (percentage.

Q: And the “TEAEs within 24 hours: Any events” value ([1]; 11 mg b.i.d. intranasal, within 24 hours after first administration, dosing day 1)?
A: The value was 12 (100.0) number of subjects (percentage.

Q: And the “TEAEs within 24 hours: All gastrointestinal disorders” value [1, 9]?
A: Its value is 6 (50.0) number of subjects (percentage.

Q: And the “TEAEs within 24 hours: Any events” value [1, 9]?
A: Its value is 12 (100.0) number of subjects (percentage.

Q: And the “TEAEs within 24 hours: Diarrhea” value [1, 9]?
A: Its value is 2 (16.7) number of subjects (percentage.

Q: What about the “TEAEs within 24 hours: Nausea” value [1, 9] of the same compound?
A: Its value is 5 (41.7) number of subjects (percentage.

Q: And the “TEAEs within 24 hours: Vomiting” value [1, 9]?
A: Its value is 3 (25.0) number of subjects (percentage.

Q: What about the “intensity of TEAEs” value ([1]; 5.5 to 22 mg b.i.d., 7 days) of the same compound?
A: Its value is “mild or moderate”.

Q: What about the serious adverse events ([1]; 5.5 to 22 mg b.i.d., 7 days) of the same compound?
A: The serious adverse events was “no serious adverse events”.

Q: And the safety and tolerability ([1]; up to 22 mg b.i.d. intranasal for 7 days)?
A: Its safety and tolerability is “safe and well tolerated”.

Q: What about the “Diastolic BP supine” value [2, 10] of the same compound?
A: The value was 2.5 (−0.6, 5.6) P = 0.1105 mmHg.

Q: What about the “Pulse Rate supine” value [2, 10] of the same compound?
A: The value was −2.5 (−6.4, 1.4) P = 0.2044 bpm.

Q: What about the “Systolic BP supine” value [2, 10] of the same compound?
A: Its value is 5.0 (−0.3, 10.4) P = 0.0644 mmHg.

Q: And the “Diastolic BP supine” value ([2]; 11 mg b.i.d. intranasal 7 days)?
A: Its value is 0.9 (−2.2, 4.1) P = 0.5566 mmHg.

Q: What about the “Pulse Rate supine” value ([2]; 11 mg b.i.d. intranasal 7 days) of the same compound?
A: The value was −1.0 (−4.9, 2.9) P = 0.6030 bpm.

Q: What about the “Systolic BP supine” value ([2]; 11 mg b.i.d. intranasal 7 days) of the same compound?
A: The value was 1.2 (−4.1, 6.5) P = 0.6528 mmHg.

Q: What about the “Diastolic BP supine” value ([2]; 22 mg b.i.d. intranasal 7 days) of the same compound?
A: The value was 1.2 (−1.9, 4.3) P = 0.4437 mmHg.

Q: What about the “Pulse Rate supine” value ([2]; 22 mg b.i.d. intranasal 7 days) of the same compound?
A: Its value is 0.5 (−3.5, 4.4) P = 0.8169 bpm.

Q: What about the “Systolic BP supine” value ([2]; 22 mg b.i.d. intranasal 7 days) of the same compound?
A: The value was 1.8 (−3.6, 7.2) P = 0.5098 mmHg.

Q: What about the “effect on the pulse rate” value ([2]; all dose levels) of the same compound?
A: Its value is “No statistically significant effect”.

Q: What about the “increase in mean diastolic blood pressure” value ([2]; first dosing day, 11 mg) of the same compound?
A: Its value is 5.1 mm Hg.

Q: What about the “changes in blood and urinary laboratory values and ECG safety parameters” value ([2]; multiple doses) of the same compound?
A: Its value is “did not result in clinically significant changes”.

Q: And the “increase in systolic blood pressure” value ([2]; seventh day, 5.5 mg)?
A: Its value is 7.6 mm Hg.

Q: And the “t1/2 of Gln‐1062 in plasma, mean (± SD)” value ([3]; 5.5 mg intranasal)?
A: The value was 1.16 (±0.37) hour.

Q: And the “t1/2 of Gln‐1062 in plasma, mean (± SD)” value ([3]; 22 mg intranasal)?
A: Its value is 2.09 (± 0.58) hour.

Q: And the “median Tmax of Gln‐1062 in plasma” value ([3]; intranasal 5.5, 11 or 22 mg b.i.d., range 0.5 to 1.0 hour)?
A: Its value is 30 min.

Q: And the “Gln‐1062 concentrations in CSF” value ([4]; 11 mg Gln‐1062 intranasal)?
A: Its value is “below the limit of quantification”.

Q: What about the “Dose‐corrected plasma and CSF concentrations of galantamine cleaved from Gln‐1062, compared with oral galantamine” value ([4]; 11 mg Gln‐1062 intranasal vs 16 mg oral galantamine) of the same compound?
A: The value was “lower”.

Q: And the Adaptive tracking [5, 10]?
A: Its Adaptive tracking is 0.520 (−0.779, 1.818) P = 0.4240 %‐point.

Q: What about the Adaptive tracking ([5]; 11 mg b.i.d. intranasal 7 days) of the same compound?
A: The Adaptive tracking was 0.318 (−0.992, 1.627) P = 0.6266 %‐point.

Q: What about the “Saccadic Inaccuracy” value [6, 10] of the same compound?
A: The value was 0.59 (−0.46, 1.64) P = 0.2627%.

Q: And the “Saccadic Peak Velocity” value [6, 10]?
A: Its value is −0.06 (−21.97, 21.85) P = 0.9958 deg/s.

Q: What about the “Saccadic Reaction Time” value [6, 10] of the same compound?
A: Its value is −0.0112 (−0.0224,−0.0001) P = 0.0481 sec.

Q: What about the “Smooth Pursuit” value [6, 10] of the same compound?
A: Its value is −1.28 (−5.10, 2.53) P = 0.5011%.

Q: What about the “Saccadic Inaccuracy” value ([6]; 11 mg b.i.d. intranasal 7 days) of the same compound?
A: The value was 0.20 (−0.89, 1.30) P = 0.7099%.

Q: And the “Saccadic Peak Velocity” value ([6]; 11 mg b.i.d. intranasal 7 days)?
A: The value was 5.03 (−17.82, 27.87) P = 0.6588 deg/s.

Q: What about the “Saccadic Reaction Time” value ([6]; 11 mg b.i.d. intranasal 7 days) of the same compound?
A: The value was −0.0018 (−0.0134, 0.0098) P = 0.7546 sec.

Q: What about the “Smooth Pursuit” value ([6]; 11 mg b.i.d. intranasal 7 days) of the same compound?
A: The value was −0.10 (−4.04, 3.84) P = 0.9597%.

Q: And the “Saccadic Inaccuracy” value ([6]; 22 mg b.i.d. intranasal 7 days)?
A: The value was 0.51 (−0.56, 1.58) P = 0.3393%.

Q: What about the “Saccadic Peak Velocity” value ([6]; 22 mg b.i.d. intranasal 7 days) of the same compound?
A: The value was 8.63 (−13.65, 30.91) P = 0.4379 deg/s.

Q: What about the “Saccadic Reaction Time” value ([6]; 22 mg b.i.d. intranasal 7 days) of the same compound?
A: Its value is −0.0013 (−0.0126, 0.0101) P = 0.8228 sec.

Q: What about the “Smooth Pursuit” value ([6]; 22 mg b.i.d. intranasal 7 days) of the same compound?
A: Its value is 2.00 (−1.88, 5.88) P = 0.3039%.

Q: What about the “VAS Alertness” value [7, 10] of the same compound?
A: The value was −1.09 (−3.74, 1.57) P = 0.4134 mm.

Q: What about the “VAS Calmness” value [7, 10] of the same compound?
A: Its value is 0.44 (−2.59, 3.48) P = 0.7694 mm.

Q: And the “VAS Mood” value [7, 10]?
A: The value was −0.92 (−3.98, 2.13) P = 0.5462 mm.

Q: What about the “VAS Alertness” value ([7]; 11 mg b.i.d. intranasal 7 days) of the same compound?
A: The value was 0.63 (−2.15, 3.41) P = 0.6514 mm.

Q: What about the “VAS Calmness” value ([7]; 11 mg b.i.d. intranasal 7 days) of the same compound?
A: The value was 0.27 (−2.86, 3.40) P = 0.8615 mm.

Q: And the “VAS Mood” value ([7]; 11 mg b.i.d. intranasal 7 days)?
A: Its value is −0.49 (−3.59, 2.62) P = 0.7530 mm.

Q: What about the “VAS Alertness” value ([7]; 22 mg b.i.d. intranasal 7 days) of the same compound?
A: Its value is −0.21 (−2.86, 2.44) p = 0.8735 mm.

Q: And the “VAS Calmness” value ([7]; 22 mg b.i.d. intranasal 7 days)?
A: Its value is 0.44 (−2.61, 3.49) P = 0.7734 mm.
